Compound activity: PubChem BioAssay, several laboratories
Rows were chosen to be rich in hits. Some 11% of all compounds tested hit in one or more screens of this group.
M1 agonist: M1 muscarinic receptor agonism; AID 626; CHO-M1 cells, Fluo-4 calcium fluorescence, agonist mode; hits give high values; hit rate 3% among 64,000; B-score at 10 µM;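 active means fluorescence rise, raw or as B-score row- and column-corrected plate score, outside the 99.7% band of its plate's samples, either direction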
S1P1 ag pot: activates or potentiates agonism at human S1P1 receptor | P21453 | AID 449 | hit rate 0.57% among 56,000 | S1P1 CRE-bla cells, forskolin, beta-lactamase FRET, potentiator mode; S1P1 agonist co-added at EC20, 2 nM; 100% = saturating reference agonist, 0% = basal | activation, % at 9.5 µM;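 active means activation above a cutoff set at the mean activation of all tested compounds plus 3 SD, cut at about 54% in these data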;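 further: forskolin at 4 µM as EC80 and the EC20 agonist is SEW2871; 100% = SEW2871 at its EC100 plus forskolin at EC80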
D1 mod: D1 dopamine receptor (human) allosteric modulation; P21728; HEK293 D1, CRE-luciferase, dopamine EC30 potentiation; actives deviate in either direction; B-score at 10 µM; hit rate 5.9% among 58,000; AID 641;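 active means luminescence count or its row- and column-corrected plate score outside the 99.7% band of the plate's sample wells, on either side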
S1P3 ag: S1P3 (human) receptor agonism; Q99500; hit rate 0.1% among 60,000; S1P3 NFAT-BLA reporter cells, FRET ratio; relative to 1 µM S1P, basal subtracted; activation, % at 4.5 µM;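 active means activation above the screen-wide mean plus 3 SD, cut at about 4.5% in these data, passing the limit was not always enough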
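Benchmarks: high control 1 µM S1P / System: stable CHO line with human S1P3, Gα16, NFAT-BLA reporter / Dosing: single compound concentration, 4.5 µM final / Timing: 4 h compound at 37 °C, 2 h substrate at RT / Measured by: FRET β-lactamase substrate fluorescence, excitation 405 nm, 460/535 nm emission ratio, background-subtracted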
TNAP act mid DEA: human TNAP activation, intermediate phosphate acceptor | P05186 | purified TNAP, CDP-star luminescence, 100 mM DEA, 30 min; hits give high values; scale: 0 levamisole-inhibited, 1 vehicle-only enzyme | activation factor at 20 µM | 64,000 tested, under 10 active;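 active means activation factor of at least 2 at 20 µM, relative to controls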
M1 antagonist: M1 muscarinic receptor (rat) antagonism; hit rate 3.4% among 64,000; B-score at 10 µM; CHO-M1 cells, Fluo-4 calcium, ACh EC80 antagonist mode; hits give low values;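 active means calcium fluorescence response, raw or row-and-column corrected B-score, differing from the plate sample mean either way at a set confidence level, mostly lower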
Target sequence (P08482 whole entry, looked up): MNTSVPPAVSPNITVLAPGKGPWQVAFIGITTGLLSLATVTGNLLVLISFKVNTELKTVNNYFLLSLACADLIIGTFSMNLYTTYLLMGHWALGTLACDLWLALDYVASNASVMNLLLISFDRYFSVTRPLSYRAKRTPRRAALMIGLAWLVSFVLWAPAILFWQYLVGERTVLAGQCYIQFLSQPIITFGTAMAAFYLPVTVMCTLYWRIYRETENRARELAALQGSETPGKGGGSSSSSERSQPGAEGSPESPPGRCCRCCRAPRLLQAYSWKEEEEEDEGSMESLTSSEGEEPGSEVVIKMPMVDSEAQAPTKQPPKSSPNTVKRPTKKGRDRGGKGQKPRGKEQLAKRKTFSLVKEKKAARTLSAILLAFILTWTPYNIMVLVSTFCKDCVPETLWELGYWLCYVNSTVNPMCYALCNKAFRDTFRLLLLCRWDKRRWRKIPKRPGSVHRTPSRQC
M1 ag confirm: confirmation of rat M1 muscarinic receptor agonists; shares compounds with M1 agonist; CHO-M1 cells, Fluo-4 calcium fluorescence, agonist mode; actives lie on both sides; fluorescence change (max-min) at 10 µM; hit rate 19% among 1,700; AID 1488;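 active means fluorescence change differs from the solvent-only DMSO control mean at a set confidence level in both duplicate runs; inconclusive means differs from solvent-only control mean in just one of two runs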;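 further: an EC20 dose of acetylcholine follows compound addition during the same imaging run; raw fluorescence intensity difference in instrument units with no normalization to controls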
M4 agonist ctr: rat M4 muscarinic agonism, M1 counter-screen | shares compounds with M1 agonist | CHO M4/Gqi5 cells, Fluo-4 calcium fluorescence, agonist mode; actives lie on both sides | fluorescence change (max-min) at 10 µM | hit rate 9% among 1,700;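 active means fluorescence change differing from the plate's solvent-only control wells at 99.7% confidence in both duplicates, whether higher or lower; inconclusive means differs from solvent controls in only one of two duplicates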
* = called active by the depositor; ? = inconclusive; / = not tested or not shown.

SMILES | M1 agonist | S1P1 ag pot | D1 mod | S1P3 ag | TNAP act mid DEA | M1 antagonist | M1 ag confirm | M4 agonist ctr
COC(=O)C1=C(C)N(C)C(C)=C(C(=O)OC)C1c1ccc(F)c(Br)c1 | 0.62 | -33 | -0.79 | -1 | 0.9 | 0.15 | / | /
Cc1ccc(S(=O)(=O)N2CCOCC2)cc1C(=O)Nc1ccc(-c2cn3ccsc3n2)cc1 | 3.3* | 0 | -3.6 | 2 | 0.9 | -0.0062 | -8.1 | ?
CN(C)c1ccc(P(=O)(OCc2ccccc2)C(O)c2cccnc2)cc1 (stereo not given) | 0.41 | 5 | 0.27 | -1 | 0.9 | -0.91 | / | /
COC(=O)c1ccc2c(=O)n(CCC3=CCCCC3)c(SCC(=O)N3CCCC3)nc2c1 | -0.67 | / | 0.58 | / | 1 | 0.55 | / | /
O=C(NCCn1cccc1)c1cccc2ccccc12 | 5.7* | 12 | -0.22 | -2 | 1 | -0.013 | -31* | -54
O=C(CCCCCn1c(SCc2ccncc2)nc2ccccc2c1=O)NCc1ccco1 | 1.4 | 13 | 4.3 | -1 | 0.9 | 0.27 | / | /
CCCn1c(-c2ccc(OC)cc2)nc2nc3ccccc3nc21 | -0.16 | -22 | -0.13 | 1 | 0.9 | -0.92 | / | /
COC(=O)C1=C(CSCc2ccco2)NC(=O)NC1c1cc(C)ccc1C (stereo not given) | -1.3 | 6 | -0.51 | -1 | 0.8 | -0.073 | / | /
CCN1CCN(c2nc3c(C)cccn3c(=O)c2/C=C(\C#N)S(=O)(=O)c2ccc(C)cc2)CC1 | 9.7* | 15 | -2.9 | -3 | 0.9 | -0.53 | ? | 40
CCOC(=O)N1CCN(C(=O)c2cccn3c(=O)c4sccc4nc23)CC1 | -1.2 | / | -0.051 | / | 0.9 | 0.015 | / | /
O=C1CCN2C=Nc3cccc4ccc1c2c34 | 493* | 20 | / | -2 | 1.1 | -11* | 3266* | 2765*
O=c1c2c3c(sc2nc2sc(CN4CCOCC4)cn12)CCCC3 | -3.3* | -4 | 0.2 | 0 | 0.9 | -0.29 | -18 | ?
O=C(Nc1cccnc1)c1ccc(Cl)c(S(=O)(=O)N2CCCCCC2)c1 | 2.4* | 3 | 0.069 | -1 | 1 | -0.23 | ? | -48
O=C(NCCCN1CCOCC1)c1cccs1 | 0.8 | / | 0.057 | 0 | 0.8 | 0 | / | /
Cc1ccc(-c2csc3nnc(SCC(=O)Nc4cccc(C)n4)n23)cc1 | 3.9* | 2 | 0.45 | -1 | 1 | -0.63 | ? | -13
CCc1nc(NCc2ccccn2)c2oc3ccccc3c2n1 | 4.2* | / | / | / | 0.9 | -2.3 | -24* | ?
CCCN(S(=O)(=O)c1ccc(OCC)cc1)S(=O)(=O)c1cccs1 | 2.1* | 14 | -0.23 | -1 | 0.9 | -0.094 | ? | -37
O=S(=O)(c1cccc(S(=O)(=O)N2CCC(N3CCCCC3)CC2)c1)N1CCOCC1 | 5.9* | / | -0.072 | / | 0.9 | -1.8 | -14 | -18
CCN(CC)Cc1c(O)ccc2c(-c3ccccc3)cc(=O)oc12 | 0.92 | -20 | -1.9 | 0 | 1 | -0.49 | / | /
CN(Cc1ccccc1)Cc1nc2c([nH]1)c(=O)n(C)c(=O)n2C | -0.21 | / | -0.13 | / | 0.9 | 0.0067 | / | /
COc1ccc(N(CC(=O)Nc2cccc(OC)c2)S(=O)(=O)c2c(C)nn(C)c2C)cc1 | 0.62 | 8 | / | -1 | 0.9 | -0.19 | / | /
COc1ccccc1N1CCN(S(=O)(=O)c2cnc[nH]2)CC1 | 0.46 | 5 | 0.48 | -2 | 0.9 | 0.017 | / | /
COc1ccccc1N1CCN(C(c2cc3cc(C)ccc3[nH]c2=O)c2nnnn2C2CCCC2)CC1 (stereo not given) | -0.17 | -12 | -0.048 | -1 | 0.8 | 1.1 | / | /
COc1ccc2nc(NC(=O)C3CCCN3S(=O)(=O)c3ccc(C)cc3)sc2c1 (stereo not given) | -0.4 | 7 | -1.5 | -1 | 0.9 | -0.3 | / | /
COc1cc(C2C(C(=O)c3ccco3)=C(O)C(=O)N2CCc2ccccc2)ccc1O (stereo not given) | 89* | / | / | / | 1 | -1.4 | -9.4 | -30
SMILES | M1 agonist | S1P1 ag pot | D1 mod | S1P3 ag | TNAP act mid DEA | M1 antagonist | M1 ag confirm | M4 agonist ctr
CCc1nnc(NC(=O)CCC(=O)N2CCN(CCOc3ccc(C)cc3)CC2)s1 | 5.1* | -10 | / | -1 | 0.8 | -0.41 | -3.6 | -26
CC(=O)c1c(C)[nH]c(C(=O)NCCc2cccc(C)c2)c1C | -2.4* | 2 | -2.7* | 0 | 1 | -0.1 | ? | ?
O=C(CSc1n[nH]c(-c2ccccc2)n1)c1ccc(O)c(O)c1 | -0.068 | 21 | / | 0 | 0.7 | 1.2 | / | /
O=C1CCCN1CCCNc1ncnc2c1cnn2-c1ccc(Cl)cc1 | 3.1* | -22 | -1.9 | -1 | 1 | 0.3 | 13 | -28
CC(C)C(c1nnnn1Cc1ccccc1)N(Cc1ccco1)Cc1cccs1 (stereo not given) | 13* | 57 | 0.87 | -2 | 0.9 | -1.2 | -11 | -14
CCOC(=O)Nc1nnc(-c2ccc(OC)c(OC)c2)s1 | -0.019 | -13 | 2.6 | -1 | 0.9 | 0.27 | / | /
Cc1cc(NC(=O)CSc2cn(CCNC(=O)c3ccc(F)cc3)c3ccccc23)no1 | 4.2* | -1 | 0.55 | -1 | 1 | -0.44 | -12 | -15
Cc1ccc(NCc2nnc(SCC(=O)Nc3cccc(O)c3)n2CC2CCCO2)c(C)c1 (stereo not given) | 1.1 | -8 | -0.71 | 0 | 0.9 | 0.63 | / | /
CC(C)c1nnc(NC(=O)c2ccc(S(=O)(=O)N3CCOCC3)cc2)s1 | -3.1* | 4 | -0.023 | 1 | 0.9 | -0.23 | ? | ?
O=C(CCC1CCCCC1)N1CCN(Cc2ccc3c(c2)OCO3)CC1 | 6.1* | / | -0.71 | -1 | 1 | -0.75 | -12 | ?
CCOc1cc(C(=O)Nc2ccccc2N2CCN(S(C)(=O)=O)CC2)cc(OCC)c1OCC | 1.8* | 11 | -0.19 | -1 | 0.9 | -0.43 | -20 | -34
CCCc1cc(N2CCN(c3ccccn3)CC2)n2nc(C)c(-c3ccccc3)c2n1 | -0.23 | -1 | / | -1 | 0.9 | 0.22 | / | /
CCOc1ccc(Nc2ncnc3c2cnn3-c2ccccc2)cc1 | 3.2* | -26 | 1.3 | -1 | 0.9 | -0.04 | -19 | ?
CN(C)CCNC(=O)C12CC3(C)CC(C)(CC(C)(C3)C1)C2 | 3.3* | 11 | / | -4 | 0.9 | -0.94 | ? | -70
COc1ccccc1C1NC(=O)NC(C)=C1C(C)=O (stereo not given) | 0.3 | 4 | -0.17 | 0 | 1 | -1.4 | / | /
CCC(=O)N1c2ccccc2NC2=C(C(=O)CCC2)C1c1ccc(N(C)C)cc1 (stereo not given) | 0.34 | 2 | 1.9 | 0 | 0.9 | -0.11 | / | /
Cc1cccc(NC(=O)Cn2nnc(-c3cccs3)n2)c1C | -0.65 | 12 | -1.1 | 0 | 0.9 | 0.01 | / | /
